# Hits are enriched below; roughly 2.6% of the tested compounds scored in any of these assays.
# FGF22 binding: binders of human FGF22 protein, primary screen, FGF22 synaptogenesis inhibitor project, biophysical, thermal shift, single point; 340,000 tested, 1.5% active; Fibroblast growth factor 22 (Homo sapiens), Q9HCT0; activity (Tm shift, normalised), % at 9.99 µM; recombinant FGF22 thermal shift, SYPRO orange fluorescence; percent of sucrose octasulfate shift, DMSO zero;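 active = mean Tm shift, scaled 0 neutral to 100 positive control, at about 1.3% or above, every replicate too, limit read from the data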
# Target sequence (Q9HCT0 whole entry, looked up): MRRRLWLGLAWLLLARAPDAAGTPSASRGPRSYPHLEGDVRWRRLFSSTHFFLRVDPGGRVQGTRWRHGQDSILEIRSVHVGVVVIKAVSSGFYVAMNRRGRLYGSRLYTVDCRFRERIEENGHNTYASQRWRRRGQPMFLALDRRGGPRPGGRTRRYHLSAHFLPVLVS
# Casp6 inh: human caspase-6 inhibitors, primary screen, biochemical, VEID-R110 fluorescence, single point, set 2. P55212. purified caspase-6, Z-VEID-R110 cleavage fluorescence. inhibition, % at 12.5 µM. 350,000 tested, 0.53% active;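 active = mean inhibition across replicates at least about 35%, with every replicate also reaching that limit, limit read from the data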;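 also: 0% = median of neutral control wells and 100% = no fluorescence left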
# Target sequence (P55212 24-179 limits assumed): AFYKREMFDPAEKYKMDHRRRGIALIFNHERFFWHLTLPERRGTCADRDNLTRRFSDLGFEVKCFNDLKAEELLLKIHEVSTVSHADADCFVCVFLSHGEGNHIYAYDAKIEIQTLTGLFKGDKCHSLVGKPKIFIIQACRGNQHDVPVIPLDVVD
# Target sequence (P55212 194-293 limits assumed): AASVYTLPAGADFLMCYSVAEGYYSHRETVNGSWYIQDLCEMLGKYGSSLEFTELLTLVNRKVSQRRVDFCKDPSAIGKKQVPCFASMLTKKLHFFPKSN
# NSD2 inh: NSD2 histone methyltransferase inhibitors, primary screen, biochemical, AlphaScreen, single concentration, set 2. AID 743445, 2014. 310,000 tested, 0.54% active. NSD2 peptide methylation, 120 min. inhibition, % at 12.5 µM; in the data active = inhibition above about 50%
# UCH37 inh: inhibitors of human UCH37 deubiquitinase, primary screen, biochemical, Ub-AMC cleavage, fluorescence. Ubiquitin carboxyl-terminal hydrolase isozyme L5 (Homo sapiens), Q9Y5K5. purified proteasome/UCH37. inhibition, % (concentration not given with the values). 330,000 tested, 0.33% active;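 active = mean inhibition over replicate wells above about 20%, limit read from the data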;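 also: 0% = compound-free wells with enzyme and 100% = wells lacking proteasome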
#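 system = Proteasome-associated human UCH37 deubiquitinase | amount = 0.15 nM proteasome as dispensed | medium = pH 7.4 Tris-HCl (50 mM) with ovalbumin, ATP-MgCl2, DTT | incubation = 30 min preincubation with enzyme, 25 min cleavage at room temperature | detection = AMC fluorescence 355/460 nm | read-out basis = percent inhibition | controls = no-proteasome and no-compound wells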
# SIRT5 block: SIRT5 desuccinylase inhibitors, primary screen, biochemical, fluorescence imaging, single point, set 5 | NAD-dependent protein deacylase sirtuin-5, mitochondrial (Homo sapiens), Q9NXA8 | Purified SirT5, succinyl-peptide AMC, trypsin-coupled fluorescence | inhibition, % at 15 µM | 330,000 tested, 1.1% active; in the data active = inhibition above about 15%
# Numbers without * were called inactive; · = no result given.
SMILES,FGF22 binding,Casp6 inh,NSD2 inh,UCH37 inh,SIRT5 block
COc1ccc(S(=O)(=O)n2cnc3ccccc32)cc1OC,0,62*,-1,6,6
CN1CCN(C(=O)/C(=C\c2cccnc2)NC(=O)c2cccc(Br)c2)CC1,1.4*,34,-3,0,-3
Cc1cc(=O)oc2cc(OCC(=O)Nc3ccccc3C(N)=O)c(Cl)cc12,43*,5,1,-318,-1
Cc1nn(CC(=O)Nc2ccc(Cl)cn2)c(C)c1[N+](=O)[O-],·,·,-5,1,·
CC1CCCCC12NC(=O)N(Cc1cc(=O)n3ccsc3n1)C2=O (stereo not drawn),0,42*,-124,-1,7
C[C@H](CO)N1C[C@H](C)[C@@H](CN(C)Cc2ccc(Cl)c(Cl)c2)Oc2ccc(NC(=O)c3ccncc3)cc2CC1=O,0,0,·,·,17*
CC(=O)N(C)C[C@@H]1Oc2cc(C#Cc3ccccc3)ccc2S(=O)(=O)N([C@H](C)CO)C[C@@H]1C,0,1,·,·,4
FC(F)(F)c1ccccc1NC(=S)NC1CCN(Cc2ccccc2)CC1,44*,-8,3,-2,-4
Cc1ccc2c(c1)c1c(n2CC(O)CNC(C)(C)C)CCCC1 (stereo not drawn),-1,65*,·,5,·
O=C(O)CCN1CC2([N+](=O)[O-])C=CC(=O)C([N+](=O)[O-])(C1)C2CC(=O)c1ccccc1 (stereo not drawn),0,43*,34,13,·
CCOc1ccc(CC(=O)Nc2ccc(NC(=O)c3ccco3)cc2)cc1OCC,44*,-4,·,-1,-2
COc1ccccc1S(=O)(=O)N(C)C[C@@H]1Oc2cc(C#CCC(C)C)ccc2S(=O)(=O)N([C@H](C)CO)C[C@H]1C,0,5,·,·,28*
O=C(/C=C/c1ccc(S(=O)(=O)N2CCOCC2)cc1)NC(=S)Nc1ccc(Cl)cc1Cl,43*,-6,2,5,-3
O=C1Nc2ccccc2C(=O)N2[C@H](c3ccccc3)[C@@H]3C(=O)N(Cc4ccccc4)C(=O)[C@@H]3[C@H]12,0,7,·,1,16*
CN1C(=O)c2cc(NC(=O)Cc3cccs3)ccc2OC[C@H]2O[C@H](CC(=O)N[C@@H]3CCN(Cc4ccccc4)C3)CC[C@H]21,0,-6,·,·,-4
CO[C@@H]1CN(C)C(=O)c2ccc(NC(C)=O)cc2OC[C@@H](C)N(C(=O)c2ccccc2)C[C@@H]1C,0,0,·,·,8
COc1ccc(CCN2C(=O)CS/C2=N\NC(=O)c2cccs2)cc1OC,44*,1,2,·,0
C/C=C(\C)C(=O)OC1CC(C)(C)C[C@H]2C3=CC[C@@H]4[C@@]5(C)CCC(O[C@@H]6O[C@@H](C(=O)O)[C@@H](O)C(O[C@@H]7OC[C@H](O)[C@@H](O)[C@@H]7O[C@@H]7OC(CO)C(O)[C@@H](O)[C@@H]7O)C6O[C@@H]6OC(CO)C(O)C(O)C6O)[C@@](C)(CO)[C@@H]5CC[C@]4(C)[C@]3(C)CC(O)[C@@]12CO (stereo partly drawn),0,58*,·,-1,1
CC=Cc1ccc2n(c1=O)C[C@@H]1[C@@H](CO)[C@H](C(=O)N[C@@H](C)c3ccccc3)[C@H]2N1CC1CC1 (mixture of isomers),0,-2,·,·,-2
O=C1CNC[C@H]2[C@@H](c3ccc(C4=CCCC4)cc3)[C@H](CO)N12,·,-1,·,·,21*
COc1ccc(NC(=S)NC23CN4CN(CN(C4)C2)C3)cc1,·,·,0,3,·
CO[C@@H]1CN(C)C(=O)c2ccc(NC(=O)C3CC3)cc2OC[C@H](C)N(CC2CCOCC2)C[C@H]1C,0,·,·,·,·
COCCCNC(=O)[C@@]1(C)c2ccccc2C(=O)N(Cc2cc(F)cc(C(F)(F)F)c2)[C@H]1c1ccc(CO)cc1,0,1,·,·,7
COc1ccccc1CN(C)C[C@H]1OCc2ccccc2-c2c(n(C)c3ccccc23)C(=O)N([C@@H](C)CO)C[C@H]1C,0,1,·,·,15*
Cc1cc(C)nc(N2CCCC(C(=O)NCc3ccccc3)C2)n1 (stereo not drawn),·,·,0,-3,·
SMILES,FGF22 binding,Casp6 inh,NSD2 inh,UCH37 inh,SIRT5 block
O=C(O)c1cc(-c2ccc(/C=N/N3C(=O)C4C5C=CC(CC5)C4C3=O)o2)ccc1Cl (stereo not drawn),0,13,-2,·,1
COC(=O)C1C(c2ccc(N(C)C)cc2)C(C(=O)OC)S(=O)(=O)CS1(=O)=O (stereo not drawn),43*,-1,0,4,1
NNC(=O)CN1C(c2ccccc2)=Nc2ccc(Br)cc2C1c1ccccc1 (stereo not drawn),43*,-3,-1,2,-6
C[C@H]1CCCCO[C@@H](CN(C)C)[C@@H](C)CN([C@@H](C)CO)C(=O)c2cc(NC(=O)Nc3cccc4ccccc34)ccc2O1,0,-1,·,·,0
C[C@H](CO)N1C[C@H](C)[C@@H](CN(C)CC2CCCCC2)Oc2c(NS(C)(=O)=O)cccc2C1=O,0,-3,·,·,3
CCOc1ccc(NC(=O)Nc2cnccn2)cc1,43*,-2,-3,3,-1
COc1ccc(N2CCN(C(=O)CSc3ccc([N+](=O)[O-])cc3)CC2)cc1,0,2,1,8,7
CC(C)Sc1nc2ccc(Br)cc2[nH]1,0,-3,·,0,-4
C[C@@H]1CN([C@H](C)CO)S(=O)(=O)c2ccc(C3=CCCCC3)cc2O[C@@H]1CN(C)C(=O)Cc1cccnc1,0,-2,·,·,15*
COc1ccc(N=N/C(=C\O)C(=O)c2ccco2)cc1,43*,0,3,7,2
CN(C)C(=O)c1ccc(-c2ccc([C@@H]3[C@H](CO)N4C(=O)CN(C(=O)C5CCCC5)C[C@@H]34)cc2)cc1,·,4,·,·,-5
O=C(NN=Cc1cccnc1)c1ccc2c(c1)OCCO2,·,·,·,2,·
CC(C)NC(=O)Nc1ccc2c(c1)C(=O)N([C@H](C)CO)C[C@@H](C)[C@@H](CN(C)S(C)(=O)=O)O2,·,1,·,·,0
O=c1c2c3c(sc2ncn1N=Cc1ccncc1)CCCC3,·,·,·,4,·
CN(C[C@H]1[C@@H](c2ccc(C3=CCCC3)cc2)[C@@H](CO)N1CCC(F)(F)F)S(C)(=O)=O,·,·,·,·,25*
Cc1cc(Cl)ccc1OCC(=O)NCC(=O)N/N=C/c1ccco1,43*,-5,0,·,-2
CC(=O)NS(=O)(=O)c1ccc(NC(=S)NC(=O)C2CCC2)cc1,0,-2,-2,-1,-1
Cn1cnc(CCNC(=O)C[C@@H]2CC[C@@H]3[C@H](COC[C@@H](O)CN3C(=O)Nc3ccc(Cl)cc3)O2)c1,0,2,·,·,19*
COCCn1c(-c2ccc(OC)cc2)nc2ccccc21,·,·,15,4,·
O=C1CCC/C(=N/Nc2ccc(Cl)cc2)C1,44*,-4,14,·,-4
CC1=C(C)CC(C(=O)NC2CCCC2)C(C(=O)O)C1 (stereo not drawn),0,-1,0,5,-1
O=C(Nc1ccc(Cl)c([N+](=O)[O-])c1)c1ccco1,0,3,1,6,-7
O=C(NN=Cc1ccc([N+](=O)[O-])cc1)c1ccncc1,44*,2,2,12,·
C[C@H](CO)N1C[C@H](C)[C@@H](CN(C)Cc2ccc(-c3ccccc3)cc2)Oc2c(NC(=O)Nc3ccc(C(F)(F)F)cc3)cccc2C1=O,-1,-3,·,3,2.6*
Cc1cccc(NC(=S)Nc2ccccn2)c1,0,-2,1,1,20*
